Source: ChEMBL document CHEMBL3525987, “Assessment of exposure of metabolites in preclinical species and humans at steady state from the single-dose radiolabeled absorption, distribution, metabolism, and excretion studies: a case study” (Drug Metab Dispos, 2012)

Columns and labels:
[1] = Half life in male Sprague-Dawley rat plasma at 10 mg/kg, po administered as single dose via gavage by LC-MS/MS analysis; format: ADME, organism-based; parameters: dose 10 mg/kg, dosed compound name [14C]lixivaptan, route oral
How it was run: (§1)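 Jugular-vein cannulated SD rats (5/gender) given gavage [14C]drug 10 mg/kg in pluronic F68/water; K2EDTA blood 0.25-168 h with donor blood replacement. Parent by validated LC-MS/MS, radioactivity by LSC; Tmax observed; t1/2 = 0.693/kel by terminal log-linear regression.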

[2] = Tmax in male Sprague-Dawley rat plasma at 10 mg/kg, po administered as single dose via gavage by LC-MS/MS analysis; format: ADME, organism-based; parameters: dose 10 mg/kg, dosed compound name [14C]lixivaptan, route oral; how it was run: as §1
[3] = AUC(0 to t) in human plasma at 100 mg, po administered as single dose by LC-MS/MS analysis; format: ADME, organism-based; parameters: dosed compound name [14C]lixivaptan
How it was run: (§2)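 Fasted healthy males took one oral 100 mg (200 µCi) [14C]lixivaptan dose. Plasma was drawn from predose to 144 h. Total radioactivity was measured by LSC and converted to ng-equiv/ml via the dose specific activity; lixivaptan by validated LC-MS/MS. Noncompartmental analysis: Cmax observed; kel by log-linear regression; AUC0-t by linear trapezoid; extrapolation as Cest/kel.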

[4] = Cmax in human plasma at 100 mg, po administered as single dose by LC-MS/MS analysis; format: ADME, organism-based; parameters: dose 100 mg, route oral, dosed compound name [14C]lixivaptan; how it was run: as §2
[5] = Tmax in female Sprague-Dawley rat plasma at 10 mg/kg, po administered as single dose via gavage by LC-MS/MS analysis; format: ADME, organism-based; parameters: dose 10 mg/kg, dosed compound name [14C]lixivaptan, route oral; how it was run: as §1
[6] = AUC(0 to t) in female Sprague-Dawley rat plasma at 10 mg/kg, po administered as single dose via gavage by LC-MS/MS analysis; format: ADME, organism-based; parameters: dose 10 mg/kg, dosed compound name [14C]lixivaptan, route oral
How it was run: (§3)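 Jugular-cannulated Sprague-Dawley rats (5/gender) were fasted 18 h and gavaged once with 10 mg/kg [14C]lixivaptan suspended in water/pluronic F68. K2EDTA blood was taken at 0.25–168 h, with donor blood replaced from 1 h on. Total radioactivity was read by LSC (ng-equiv/ml) and parent by validated LC-MS/MS. Noncompartmental Cmax, log-linear kel and trapezoidal AUC followed.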

[7] = Cmax in female Sprague-Dawley rat plasma at 10 mg/kg, po administered as single dose; format: ADME, organism-based; parameters: dose 10 mg/kg, dosed compound name [14C]lixivaptan, route oral; how it was run: as §3
[8] = AUC(0 to infinity) in female Sprague-Dawley rat plasma at 10 mg/kg, po administered as single dose via gavage by LC-MS/MS analysis; format: ADME, organism-based; parameters: time infinity, dose 10 mg/kg, dosed compound name [14C]lixivaptan, route oral; how it was run: as §3
[9] = Half life in human plasma at 100 mg, po administered as single dose by LC-MS/MS analysis; format: ADME, organism-based; parameters: dosed compound name [14C]lixivaptan
How it was run: (§4)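 Single oral 100 mg [14C]drug to healthy male volunteers; plasma at 0.25-144 h. Parent by validated LC-MS/MS, total radioactivity by LSC as ng-equiv/ml; Tmax from observed data; t1/2 = 0.693/kel from log-linear terminal regression.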

[10] = AUC(0 to infinity) in human plasma at 100 mg, po administered as single dose by LC-MS/MS analysis; format: ADME, organism-based; parameters: dose 100 mg, route oral, time infinity, dosed compound name [14C]lixivaptan; how it was run: as §2
[11] = Tmax in human plasma at 100 mg, po administered as single dose by LC-MS/MS analysis; format: ADME, organism-based; parameters: dosed compound name [14C]lixivaptan; how it was run: as §4
[12] = Cmax in male Sprague-Dawley rat plasma at 10 mg/kg, po administered as single dose via gavage by LC-MS/MS analysis; format: ADME, organism-based; parameters: dose 10 mg/kg, dosed compound name [14C]lixivaptan, route oral; how it was run: as §3
[13] = AUC(0 to infinity) in male beagle dog plasma at 10 mg/kg, po administered as single dose by LC-MS/MS analysis; format: ADME, organism-based, Canis lupus familiaris; parameters: time infinity, dose 10 mg/kg, dosed compound name [14C]lixivaptan, route oral
How it was run: (§5)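 Four male beagles were fasted 18 h and gavaged once with 10 mg/kg (2 ml/kg) [14C]lixivaptan as a 5.0 mg/ml water/pluronic F68 suspension. Jugular K2EDTA blood was sampled from 0.25 to 168 h. Plasma total radioactivity was counted by LSC as ng-equiv/ml and lixivaptan by validated LC-MS/MS. Noncompartmental Cmax, t1/2 and trapezoidal AUC were derived.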

[14] = AUC(0 to infinity) in male Sprague-Dawley rat plasma at 10 mg/kg, po administered as single dose via gavage by LC-MS/MS analysis; format: ADME, organism-based; parameters: time infinity, dose 10 mg/kg, dosed compound name [14C]lixivaptan, route oral; how it was run: as §3
[15] = Tmax in male beagle dog plasma at 10 mg/kg, po administered as single dose by LC-MS/MS analysis; format: ADME, organism-based, Canis lupus familiaris; parameters: dose 10 mg/kg, dosed compound name [14C]lixivaptan, route oral
How it was run: (§6)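 Male beagles given 10 mg/kg [14C]drug oral suspension; jugular K2EDTA blood at 0.25-168 h. Parent by validated LC-MS/MS, total radioactivity by LSC; Tmax observed; t1/2 = 0.693/kel from terminal log-linear regression.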

[16] = Half life in male beagle dog plasma at 10 mg/kg, po administered as single dose by LC-MS/MS analysis; format: ADME, organism-based, Canis lupus familiaris; parameters: dose 10 mg/kg, dosed compound name [14C]lixivaptan, route oral; how it was run: as §6
[17] = Cmax in male beagle dog plasma at 10 mg/kg, po administered as single dose by LC-MS/MS analysis; format: ADME, organism-based, Canis lupus familiaris; parameters: dose 10 mg/kg, dosed compound name [14C]lixivaptan, route oral; how it was run: as §5
[18] = system: Homo sapiens; experiment: Drug concentration at steady state in human at 100 mg, po qd for 7 days by LC/MS/MS analysis; format: ADME, organism-based; parameters: dosed compound name Lixivaptan; conditions: in vivo, 168 h
How it was run: (§7)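 Phase 1 human study with lixivaptan 100 mg orally once daily and blood taken on the final day. Parent and two abundant metabolites were quantified in plasma with a validated LC-MS/MS assay.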

[19] = AUC at steady state in human at 100 mg, po qd for 7 days by LC/MS/MS analysis; format: ADME, organism-based; parameters: dosed compound name Lixivaptan; conditions: plasma; how it was run: as §7
[20] = Half life in female Sprague-Dawley rat plasma at 10 mg/kg, po administered as single dose via gavage by LC-MS/MS analysis; format: ADME, organism-based; parameters: dose 10 mg/kg, dosed compound name [14C]lixivaptan, route oral; how it was run: as §1
[21] = AUC(0 to t) in male Sprague-Dawley rat plasma at 10 mg/kg, po administered as single dose via gavage by LC-MS/MS analysis; format: ADME, organism-based; parameters: dose 10 mg/kg, dosed compound name [14C]lixivaptan, route oral; how it was run: as §3
[22] = AUC(0 to t) in male beagle dog plasma at 10 mg/kg, po administered as single dose by LC-MS/MS analysis; format: ADME, organism-based, Canis lupus familiaris; parameters: dose 10 mg/kg, dosed compound name [14C]lixivaptan, route oral; how it was run: as §5

For `Cc1ccc(F)cc1C(=O)Nc1ccc(C(=O)N2Cc3cccn3Cc3ccccc32)c(Cl)c1` [LIXIVAPTAN], the half-life [1] was 1.3 h, the Tmax [2] was 0.8 h and the AUC(0-t) [3] was 1540 ng·h/mL. It also gave a Cmax [4] of 437 ng/mL, a Tmax [5] of 0.8 h and an AUC(0-t) [6] of 1530 ng·h/mL. It also gave a Cmax [7] of 338 ng/mL, an AUC(0-inf) [8] of 1890 ng·h/mL and a half-life [9] of 9.77 h. It also gave an AUC(0-inf) [10] of 1570 ng·h/mL, a Tmax [11] of 0.7 h and a Cmax [12] of 91 ng/mL. For the same molecule, the AUC(0-inf) [13] was 4870 ng·h/mL, the AUC(0-inf) [14] was 219 ng·h/mL and the Tmax [15] was 0.8 h. The half-life [16] was 8.8 h, the Cmax [17] was 759 ng/mL and the Css [18] was 514 ng/mL. It also gave an AUC at 168 h [19] of 2960 ng·h/mL, a half-life [20] of 4.2 h and an AUC(0-t) [21] of 140 ng·h/mL. It also gave an AUC(0-t) [22] of 4700 ng·h/mL.
